Only some compounds are listed: those with a hit (about 0.77% of all), similar ones and a draw of the others.
bIAP act = bovine intestinal alkaline phosphatase activators, primary screen, biochemical, bovine IAP, CDP-star luminescence; alkaline phosphatase, intestinal [Bos taurus]; purified bovine IAP, 30 min; stronger effect = higher value; fold of DMSO-control signal, blank-subtracted; activation factor at 20 µM; 200,000 tested, 0.17% active; AID 1016, 2008;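 active means activation factor of 2 or more at 20 µM, a signal rise over negative controls twice the positive control's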
bIAP inh = bovine intestinal alkaline phosphatase inhibitors, primary screen, selectivity assay for TNAP inhibitor project, biochemical, bovine IAP, CDP-star luminescence. alkaline phosphatase, intestinal [Bos taurus]. purified bovine IAP, 30 min. inhibition, % at 20 µM. 190,000 tested, under 10 active. AID 1019, 2008;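 active means over 50% inhibition of intestinal alkaline phosphatase at 20 µM in the single-dose screen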
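System: purified bovine intestinal alkaline phosphatase (IAP) enzyme; Input: IAP diluted 1/65,000,000 in the well; Measured by: CDP-star luminescence signal; Compound dosing: 20 µM single dose; Incubation: 30 min reaction at room temperature.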
mIAP block = inhibitors of mouse IAP, primary screen, biochemical, luminescence, uHTS; intestinal alkaline phosphatase [Mus musculus]; purified mouse IAP, CDP-Star luminescence, 30 min; inhibition, % at 10 µM; 330,000 tested, 0.2% active;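 active means inhibition of at least 40% at 10 µM in the primary screen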;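 further: plate controls were DMSO with enzyme for no effect and no enzyme wells for full effect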
mIAP act = activators of mouse IAP, primary screen, biochemical, luminescence, uHTS | intestinal alkaline phosphatase [Mus musculus] | muIAP, CDP-Star luminescence, 30 min; stronger effect = higher value; 1 = vehicle-only enzyme signal, 0 = enzyme-free wells | activation factor at 10 µM | 330,000 tested, 0.24% active | AID 2805, 2010;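 active means activation factor of at least 2 at 20 µM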
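Assay system: mouse IAP enzyme; Reagent: CDP-Star chemiluminescent phosphatase substrate; Compound: DMSO-dissolved test compounds; Incubation: 30 min, room temperature; Technique: luminescence from enzymatic CDP-Star hydrolysis; Controls: DMSO-only wells and no-enzyme negative control.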
hIAP act = human IAP activators, primary screen, biochemical, luminescence, uHTS; Intestinal-type alkaline phosphatase (Homo sapiens), P09923; purified human IAP, CDP-Star luminescence, 30 min; stronger effect = higher value; 1 = vehicle-only enzyme, 0 = enzyme-free background; activation factor at 10 µM; 330,000 tested, 0.16% active;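 active means activation factor of the enzyme at least 2-fold when tested at 20 µM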
Target sequence (P09923 whole entry, looked up): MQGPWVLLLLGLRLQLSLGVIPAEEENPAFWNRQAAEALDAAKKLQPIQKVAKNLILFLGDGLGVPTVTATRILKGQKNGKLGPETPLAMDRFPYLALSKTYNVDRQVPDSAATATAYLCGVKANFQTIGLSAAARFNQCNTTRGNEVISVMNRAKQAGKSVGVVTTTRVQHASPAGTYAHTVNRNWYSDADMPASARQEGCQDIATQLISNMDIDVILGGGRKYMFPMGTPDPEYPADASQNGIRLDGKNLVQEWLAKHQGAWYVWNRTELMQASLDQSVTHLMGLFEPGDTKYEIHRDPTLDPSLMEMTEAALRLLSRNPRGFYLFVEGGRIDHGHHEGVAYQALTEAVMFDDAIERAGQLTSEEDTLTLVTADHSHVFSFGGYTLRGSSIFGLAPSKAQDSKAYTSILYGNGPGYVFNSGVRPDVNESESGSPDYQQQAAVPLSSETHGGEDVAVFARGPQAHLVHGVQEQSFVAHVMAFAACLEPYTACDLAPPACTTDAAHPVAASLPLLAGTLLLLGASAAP
hIAP inh = human IAP inhibitors, primary screen, biochemical, luminescence, uHTS | inhibition, % at 10 µM | AID 2544, 2010 | purified IAP, CDP-Star luminescence, 30 min | 330,000 tested, 0.12% active | Intestinal-type alkaline phosphatase (Homo sapiens), P09923;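 active means inhibition reaching a set limit with compound at 10 µM in the primary screen, cut at about 35% in these data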;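 further: plate controls were DMSO wells with enzyme for no effect and no-enzyme buffer wells for full effect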
An asterisk follows results filed as active.

`CN1CC(=O)N(CC(=O)Nc2ccc3c(c2)CCC3)C1=O` gave bIAP act 0.9, bIAP inh 6, mIAP block 21, mIAP act 0.79, hIAP act 0.98 and hIAP inh 2.
`COc1ccc(N2C(=O)N3[C@H](c4cccc(C)c4)[C@@H]4C(=O)N(Cc5ccccc5)C(=O)[C@@H]4[C@]3(Cc3ccccc3)C2=O)cc1` gave mIAP block -6, mIAP act 1.1, hIAP act 1.2 and hIAP inh -18.
`Cc1cccc([C@@H]2[C@@H]3C(=O)N(Cc4ccccc4)C(=O)[C@@H]3[C@]3(C)C(=O)N(c4ccc(C(F)(F)F)cc4)C(=O)N23)c1` gave mIAP block 41*, mIAP act 0.59, hIAP act 1 and hIAP inh 0.
For C[C@@H]1CN([C@H](C)CO)C(=O)c2cc(NC(=O)Nc3ccc(C(F)(F)F)cc3)ccc2O[C@H]1CN(C)S(=O)(=O)c1cccs1 the results were mIAP block -69, mIAP act 1.7, hIAP act 1 and hIAP inh 0.
CCCCn1c(N)c(N(CCC)C(=O)C2CCCC2)c(=O)[nH]c1=O was read as mIAP block -6, mIAP act 1.1, hIAP act 1.1 and hIAP inh -14.
Screening Cc1ccc(C(=O)C(NC(=O)c2ccco2)Nc2sc3c(c2C(N)=O)CCCC3)cc1 (configuration not stated) returned bIAP act 3.6*, bIAP inh -263, mIAP block 11, mIAP act 0.89, hIAP act 1.1 and hIAP inh -12.
For Cc1ccc(NC(=O)NCCN2CCCCC2)cc1C the results were mIAP block -29, mIAP act 1.3, hIAP act 0.81 and hIAP inh 19.
CCn1ncc(/C=N/NC(=O)c2ccc3c(c2)OCO3)c1C was read as bIAP act 0.9, bIAP inh 5, mIAP block -7, mIAP act 1.1, hIAP act 1.1 and hIAP inh -14.
`FC(F)Sc1ccc(NC(=S)NC2CCCCC2)cc1` gave bIAP act 0.7, bIAP inh 26, mIAP block -123, mIAP act 2.2*, hIAP act 1.1 and hIAP inh -11.
`Cc1ccc(-n2c(C)cc(C3N=C(N)Nc4nc5ccccc5n43)c2C)c(C)c1` (configuration not stated) gave bIAP act 7*, bIAP inh inactive, mIAP block -84, mIAP act 1.8, hIAP act 1.2 and hIAP inh -18.
Cc1ccc(N/C(N)=N/c2nc3c(c(=O)[nH]2)CCCC3)c(C)c1 was read as bIAP act 1.5, bIAP inh -54, mIAP block -26, mIAP act 1.3, hIAP act 1 and hIAP inh -1.
Screening COc1cc([C@@H]2c3cc4c(cc3[C@@H](O[C@@H]3O[C@@H]5CO[C@@H](C)O[C@H]5[C@H](O)[C@H]3O)[C@H]3COC(=O)[C@H]23)OCO4)cc(OC)c1O returned mIAP block -5, mIAP act 1.1, hIAP act 0.85 and hIAP inh 15.
For CCn1c(NCc2cc(Br)ccc2NS(=O)(=O)c2ccc(C)cc2)nc2ccccc21 the results were bIAP act 1.5, bIAP inh -45, mIAP block -110, mIAP act 2.1*, hIAP act 1.1 and hIAP inh -7.
Screening CCn1cc(/C=N\NC(=O)c2ccc3c(c2)c(C)c(C)n3Cc2ccccc2)c(C)n1 returned bIAP act 4.2*, bIAP inh -325, mIAP block -73, mIAP act 1.7, hIAP act 0.93 and hIAP inh 8.
CCOCCCNC(=S)N1CCN(Cc2ccc3c(c2)OCO3)CC1 was read as bIAP act 1, bIAP inh -3, mIAP block 6, mIAP act 0.94, hIAP act 1 and hIAP inh -4.
O=C(CN1CCN(c2cnn(-c3ccccc3)c(=O)c2Cl)CC1)NC1CCS(=O)(=O)C1 (configuration not stated) was read as mIAP block 5, mIAP act 0.95, hIAP act 0.88 and hIAP inh 12.

Screening results (PubChem)
